Measurements from ChEMBL document CHEMBL1149224, “Direct superoxide anion scavenging by a highly water-dispersible carotenoid phospholipid evaluated by electron paramagnetic resonance (EPR) spectroscopy” (2004).

Legend:
Assay type in all cases: functional
Homo sapiens [1] = species on record: Homo sapiens; experiment: Mean percent inhibition of aqueous superoxide anion production in isolated human neutrophil assay at 1 mM using water as solvent
Summary of the method: (§1)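 The carotenoid phospholipid isomer mix was dispersed in deionized water without heat, detergent or additives. Isolated human PMNs (Percoll gradient, hypotonic erythrocyte lysis, washed in PIPES-HSA-glucose buffer, pH 7.4) were preincubated 5 min with the suspension, then PMA-stimulated. Superoxide was spin-trapped with 10 mM DEPMPO and the DEPMPO-OOH signal measured by X-band EPR. Inhibition is expressed relative to the no-compound control signal.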

Homo sapiens [2] = species on record: Homo sapiens; experiment: Mean percent inhibition of aqueous superoxide anion production in isolated human neutrophil assay at 10 mM using water as solvent; summary of the method: as §1
Homo sapiens [3] = species on record: Homo sapiens; experiment: Mean percent inhibition of aqueous superoxide anion production in isolated human neutrophil assay at 3 mM using ethanol as solvent
Summary of the method: (§2)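 Human PMNs from one donor's venous blood were isolated on a Percoll gradient (1.080 g/mL, 400g, 20 min, 20 C), erythrocytes removed by hypotonic lysis, and cells washed in PAG buffer (PIPES pH 7.4, 0.003% HSA, 0.1% glucose). Carotenoid phospholipid isomer mix was taken from a 41.2% EtOH stock (0.4% EtOH final). Cells were preincubated 5 min, then PMA-stimulated. The DEPMPO-OOH adduct (10 mM DEPMPO) was read by X-band EPR, and % inhibition set against the no-compound control.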

Homo sapiens [4] = species on record: Homo sapiens; experiment: Mean percent inhibition of aqueous superoxide anion production in isolated human neutrophil assay at 3 mM using water as solvent; summary of the method: as §1
Homo sapiens [5] = species on record: Homo sapiens; experiment: Mean percent inhibition of aqueous superoxide anion production in isolated human neutrophil assay at 0.1 mM using ethanol as solvent; summary of the method: as §2
Homo sapiens [6] = species on record: Homo sapiens; experiment: Mean percent inhibition of aqueous superoxide anion production in isolated human neutrophil assay at 0.3 mM using ethanol as solvent; summary of the method: as §2
Homo sapiens [7] = species on record: Homo sapiens; experiment: Mean percent inhibition of aqueous superoxide anion production in isolated human neutrophil assay at 0.5 mM using water as solvent; summary of the method: as §1
Homo sapiens [8] = species on record: Homo sapiens; experiment: Mean percent inhibition of aqueous superoxide anion production in isolated human neutrophil assay at 1 mM using ethanol as solvent; summary of the method: as §2
Homo sapiens [9] = species on record: Homo sapiens; experiment: Mean percent inhibition of aqueous superoxide anion production in isolated human neutrophil assay at 0.5 mM using ethanol as solvent; summary of the method: as §2

| Compound | Mean inhibition (Homo sapiens [1]) [%] | Mean inhibition (Homo sapiens [2]) [%] | Mean inhibition (Homo sapiens [3]) [%] | Mean inhibition (Homo sapiens [4]) [%] | Mean inhibition (Homo sapiens [5]) [%] | Mean inhibition (Homo sapiens [6]) [%] | Mean inhibition (Homo sapiens [7]) [%] | Mean inhibition (Homo sapiens [8]) [%] | Mean inhibition (Homo sapiens [9]) [%] |
| --- | --- | --- | --- | --- | --- | --- | --- | --- | --- |
| CC1=C(/C=C/C(C)=C/C=C/C(C)=C/C=C/C=C(C)/C=C/C=C(\C)C(=O)OC(CO)COP(=O)([O-])OCC[N+](C)(C)C)C(C)(C)CCC1.CC1=C(/C=C/C(C)=C/C=C/C(C)=C/C=C/C=C(C)/C=C/C=C(\C)C(=O)OCC(CO)OP(=O)([O-])OCC[N+](C)(C)C)C(C)(C)CCC1.CC1=C(/C=C/C(C)=C/C=C/C(C)=C/C=C/C=C(C)/C=C/C=C(\C)C(=O)OCC(O)COP(=O)([O-])OCC[N+](C)(C)C)C(C)(C)CCC1 (stereo not given) | 24.6 | 94.3 | 98.7 | 51.8 | 13.3 | 31.3 | 18.2 | 79.3 | 61.7 |
| CC1=C(/C=C/C(C)=C/C=C/C(C)=C/C=C/C=C(C)/C=C/C=C(C)/C=C/C2=C(C)C(=O)C(OC(=O)CCC(=O)[O-])CC2(C)C)C(C)(C)CC(OC(=O)CCC(=O)[O-])C1=O.[Na+].[Na+] (stereo not given) [DISODIUM SALT DISUCCINATE DIESTER OF ASTAXANTHIN] | – | – | – | – | 38 | – | – | – | – |
